Assay results pooled from the literature.
Protocols differ between the studies behind these lines.
Target: Tyrosine-protein kinase HCK (HCK, Homo sapiens, UniProt P08631)

| Compound | test | conditions | measurement | result |
| --- | --- | --- | --- | --- |
| Cc1cnc(NC2CCOCC2)nc1-n1cnc(C(=O)NC(CN)c2cc(F)cc(Cl)c2)c1 (stereo not shown) | enzyme activity, inhibitor, radiometric | 1 µM | remaining activity | 101% |
| O=C(Nc1cnn(-c2csc(C(=O)NC3COC3)c2)c1)Nc1ccccc1Cl | enzyme activity, inhibitor | 5 µM | remaining activity | 94% |
| CNCc1ccccc1-c1csc([C@H](C)Nc2nc(C)nc3cc(OC)c(OC)cc23)c1 | cell-free assay, competition with immobilised ligand | 1 µM | remaining binding | 98% |
| CS(=O)(=O)CCNCc1ccc(-c2ccc3ncnc(Nc4ccc(OCc5cccc(F)c5)c(Cl)c4)c3c2)o1 | cell-free assay | 0.5 µM | remaining signal | 86.5% |
| CC(=O)c1c(NS(C)(=O)=O)c2cc(-c3ccc(Cl)cc3)c(-c3ccc(Cl)cc3Cl)nc2n(C)c1=O | cell-free assay, competition with immobilised ligand | 1 µM | remaining binding | 100% |
| Cc1ccc(NC(=O)c2ccc(C)c(C(F)(F)F)c2)cc1C#Cc1nn(C2CCC(O)CC2)c2ncnc(N)c12 (stereo not shown) | cell-free assay | 10 µM | remaining signal | 0% |
| O=C1Nc2ccc(Cl)cc2C1=Cc1cc(Cl)c(O)c(Cl)c1 | cell-free assay | 0.5 µM | remaining signal | 83.2% |
| CNc1cccc2cc(C(=O)Nc3ccc(C(=O)O)cc3)c(=O)[nH]c12 | enzyme activity, inhibitor | 10 µM | inhibition | -12% |
| N#CCCc1ccc2c(c1)-c1[nH]c3ccc([N+](=O)[O-])cc3c1CC(=O)N2 | cell-free assay | 0.5 µM | remaining signal | 63.8% |
| COc1ccc2c(c1)O[C@H](c1ccc(OC)c(OC)c1)C[C@@H]2NC(=O)C1(c2ccc3c(c2)OC(F)(F)O3)CC1 | cell-free assay, competition with immobilised ligand | 1 µM | remaining binding | 100% |
| Cc1ccc(C(=O)Nc2ccc(CN3CCN(C)CC3)c(C(F)(F)F)c2)cc1C#Cc1cnc2cccnn12 | enzyme activity | 23.5 nM | remaining activity | 1.6% |
| CNC(=O)c1cc(Oc2ccc(NC(=O)Nc3ccc(Cl)c(C(F)(F)F)c3)cc2)ccn1 | cell-free assay | 0.5 µM | remaining signal | 90.3% |
| CNC(=O)c1ccc(Nc2ncc(C(F)(F)F)c(NCc3nccnc3N(C)S(C)(=O)=O)n2)cc1 | cell-free assay, competition with immobilised ligand | 0.1 µM | remaining binding | 100% |
| CC(C)(C)c1nc2c(s1)c1nc(N)ncc1c1ccc(NS(=O)(=O)c3c(F)cccc3F)c(F)c12 | enzyme activity, inhibitor, radiometric | 1 µM | remaining activity | 82% |
| CCN(CC)CCNC(=O)c1c(C)[nH]c(/C=C2\C(=O)Nc3ccc(F)cc32)c1C | enzyme activity, inhibitor | 0.3 µM | inhibition | 22% |
| CNC(=O)c1cc2c(Oc3ccc(NC(=O)C4(C(=O)Nc5ccc(F)cc5)CC4)cc3)ccnc2cc1OC | enzyme activity, inhibitor, radiometric | 1 µM | inhibition | 98% |
| O=C(Nc1cnn(-c2csc(C(=O)NC3COC3)c2)c1)Nc1c(F)cccc1Cl | enzyme activity, inhibitor | 5 µM | remaining activity | 91.3% |
| Cc1c(NC(=O)c2cc(C(N)=O)nc3cc(F)ccc23)c(C(F)(F)F)nn1Cc1ccc(C(C)(C)C)cc1 | cell-free assay, competition with immobilised ligand | 1 µM | remaining binding | 92% |
| Cc1ccc(Nc2nccc(N(C)c3ccc4c(C)n(C)nc4c3)n2)cc1S(N)(=O)=O | enzyme activity, inhibitor | 10 µM | inhibition | 90% |
| O=C(Nc1ccc(Oc2ccc(F)cc2)cc1)N1CCc2ncccc2[C@H]1c1ccc(F)cc1 | cell-free assay, competition with immobilised ligand | 1 µM | remaining binding | 100% |
| CN(C)C1CCN(CC#Cc2nn(C3CCCC3)c3nc(NCc4ccccc4)ncc23)C1 (stereo not shown) | enzyme activity, inhibitor, FRET | 10 µM | inhibition | 19% |
| O=S(=O)(NC1CCC(c2cc(F)ccc2F)(S(=O)(=O)c2ccc(Cl)cc2)CC1)C(F)(F)F (stereo not shown) | cell-free assay, competition with immobilised ligand | 1 µM | remaining binding | 85% |
| COc1cc2ncnc(Nc3ccc(Oc4ccccc4)cc3C)c2cc1OC | enzyme activity, inhibitor | 1 µM | inhibition | 91% |
| Cc1cc(NC(=O)c2cccc(S(F)(F)(F)(F)F)c2)cc(-n2ccn3nc(-c4cccnc4)cc23)c1 | cell-free assay, competition with immobilised ligand | 1 µM | remaining binding | 98.7% |
| CC(C)(O)[C@H]1CC[C@H](Nc2ccc3ncc(-c4cccc(C(F)(F)F)c4)n3n2)CC1 | enzyme activity, inhibitor | 1 µM | remaining activity | 40.5% |
